Screens from PubChem BioAssay.
PAFAH2 inh – PAFAH2 enzyme inhibitors, primary screen, biochemical, fluorescence polarization, human | Platelet-activating factor acetylhydrolase 2, cytoplasmic (Homo sapiens), Q99487 | recombinant PAFAH2, FP-rhodamine activity probe | inhibition, % at 3.39 µM | actives 0.99% (n = 340,000) | AID 492956, 2010;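 active means inhibition above the mean over all tested compounds plus 3 SD, cut at about 30% in these data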;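 further: inhibitors block probe labeling of enzyme so polarization drops; 0% = enzyme with DMSO and 100% = wells lacking PAFAH2 protein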
PAFAH1B3 FP inh – PAFAH1B3 enzyme inhibitors, primary screen, biochemical, fluorescence polarization, human | recombinant PAFAH1B3, FP-rhodamine probe | inhibition, % at 3.39 µM | actives 0.28% (n = 340,000);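 active means inhibition above the screen-wide average of all tested compounds plus 3 SD, cut at about 25% in these data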;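 further: 0% = enzyme with DMSO only and 100% = wells lacking PAFAH1B3 protein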
Target sequence (Q15102 whole entry, looked up): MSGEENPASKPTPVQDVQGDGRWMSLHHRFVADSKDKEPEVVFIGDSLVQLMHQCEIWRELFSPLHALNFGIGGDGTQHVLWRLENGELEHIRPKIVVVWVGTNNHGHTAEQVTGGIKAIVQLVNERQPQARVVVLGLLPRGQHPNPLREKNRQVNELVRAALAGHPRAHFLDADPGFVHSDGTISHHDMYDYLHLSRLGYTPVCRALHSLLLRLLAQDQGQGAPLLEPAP
Apaf1 inhib – inhibitors of human Apaf-1 apoptosome, primary screen, biochemical, DEVD-Rh110 fluorescence, uHTS. Apoptotic protease-activating factor 1 (Homo sapiens), O14727. reconstituted apoptosome caspase-3 activity. inhibition, % at 20 µM. actives 0.71% (n = 330,000). AID 489030, 2010; active means inhibition of at least 40% at 20 µM;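 further: plate controls were DMSO wells for no effect and DEVD-CHO caspase inhibitor wells for full effect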
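System: reconstituted apoptosome with Apaf-1, cytochrome c, caspase-9, procaspase-3, dATP; Signal: Rh110 fluorescence intensity; Schedule: 30 min compound preincubation, 50 min activation, room temperature; Reagent: cytochrome c trigger plus (Z-DEVD)2-Rh110 caspase-3 substrate.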
pPAFAH inh – pPAFAH enzyme inhibitors, primary screen, biochemical, fluorescence polarization, human | recombinant pPAFAH, FP-rhodamine probe fluorescence polarization | inhibition, % at 3.39 µM | actives 1.5% (n = 330,000) | AID 463082, 2010;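 active means inhibition above the mean inhibition across the screen plus 3 SD, cut at about 25% in these data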;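 further: inhibitors block binding of the rhodamine activity-based probe so polarization drops; 0% = enzyme with DMSO and 100% = wells lacking pPAFAH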
PAFAH1B2 FP inh – PAFAH1B2 enzyme inhibitors, primary screen, biochemical, fluorescence polarization, human; Platelet-activating factor acetylhydrolase IB subunit alpha2 (Homo sapiens), P68402; recombinant PAFAH1B2, FP-rhodamine activity probe; inhibition, % at 3.39 µM; actives 1.2% (n = 340,000); AID 492953, 2010;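 active means inhibition above the mean of all tested compounds plus 3 SD, cut at about 24% in these data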;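 further: 0% = enzyme with DMSO and 100% = wells lacking PAFAH1B2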
Target sequence (P68402 whole entry, looked up): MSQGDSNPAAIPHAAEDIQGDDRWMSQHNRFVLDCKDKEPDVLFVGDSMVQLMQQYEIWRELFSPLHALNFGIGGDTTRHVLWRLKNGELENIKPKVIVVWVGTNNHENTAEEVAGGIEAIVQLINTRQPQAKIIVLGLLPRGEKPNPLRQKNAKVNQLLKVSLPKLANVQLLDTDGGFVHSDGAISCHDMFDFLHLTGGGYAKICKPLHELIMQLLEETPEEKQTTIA
Starred values were filed as active, the others as inactive; nt = no result given. Most compounds without a hit are left out; they make up all but 3.1% or so of the library.

SMILES	PAFAH2 inh	PAFAH1B3 FP inh	Apaf1 inhib	pPAFAH inh	PAFAH1B2 FP inh
CC(C)(C)c1cc(=O)[nH]c(SCc2ccccc2Cl)n1	16	4	15	27*	12
COc1ccc(C2CCCN2CC(O)COc2ccccc2C(C)C)cc1 (configuration not stated)	-5	-3	15	7	-3
CC(Sc1ccc(Cl)cc1)C(=O)Nc1ccc2c(c1)OCO2 (configuration not stated)	-1	-3	-2	7	4
CCOc1cc2c3c(c1)C(C)=CC(C)(C)N3C(=O)C2=O	1	9	5	3	6
[O-][n+]1c2c(nn1-c1ccccc1)/C(=N/O)CCC2	7	0	-4	1	-2
Cc1ccccc1NS(=O)(=O)c1ccc(NC(=O)CSCc2ccc(Br)cc2)cc1	-41	-37	13	26*	-16
O=C(Cc1ccc(Cl)cc1)NNC(=S)NC(=O)c1cccs1	12	0	0	11	20
O=C(O)CNC(=O)C12CC3CC(CC(Cl)(C3)C1)C2	0	7	-5	2	33*
N#Cc1c(N(CCO)CCO)nc(N)c2c(N)nc3c(c12)CC(=O)N3CC1CCCO1 (configuration not stated)	-2	-5	98*	12	1
Cc1ccc(NC(=O)CCN2C(=O)NC3(CCCC3)C2=O)cc1	1	1	7	nt	-5
CC(=O)OC[C@]12CC[C@H]3[C@@](C)(CC[C@H]4C(C)(C)CCC[C@]34C)[C@@H]1C[C@H](C1=CC(=O)O[C@@H]1OC(C)=O)O2	nt	nt	7	45*	nt
COc1cc(/C=C/C(=O)OCC(=O)NCC2CCCCC2)ccc1O	88*	0	-4	28*	4
C[C@H](CO)N1C[C@H](C)[C@@H](CN(C)C(=O)Nc2ccc(C(F)(F)F)cc2)Oc2c(NC(=O)CCC(F)(F)F)cccc2C1=O	-7	-2	7	1	28*
Cc1ccc(F)cc1NC(=O)/C=C/c1ccc(S(=O)(=O)N2CCOCC2)cc1	-5	6	13	3	1
CN(C)C(=O)c1cc(C(=O)c2ccc(F)cc2C(F)(F)F)c[nH]1	2	6	6	30*	5
COc1ccc(Nc2nc(N)c(C(=O)c3ccc(F)cc3)s2)cc1	3	8	12	31*	8
CN(C)c1ccc(C(=O)OCC(=O)NCCCc2ccccc2)cc1	85*	-3	6	33*	6
Cc1ccnc2c1ccc1cccnc12	-7	7	5	nt	3
O=C(COC(=O)c1ccc(Br)o1)Nc1cccc(S(=O)(=O)N2CCOCC2)c1	7	10	2	5	5
CC(C)(C)OC(=O)C[C@H]1C/C=C\C[C@@H](CC(=O)N(CCO)Cc2ccccc2)C(=O)N[C@@H](Cc2ccccc2)COC1=O	4	-1	19	3	8
O=C(Nc1ccc(-c2csc(Nc3cccc(C(F)(F)F)c3)n2)cc1)c1cc([N+](=O)[O-])cc(C(F)(F)F)c1	48*	27*	-16	-1	24
COCCC1CCCCN1C(=O)c1ccc2nc(Cc3ccccc3F)oc2c1 (configuration not stated)	9	3	8	3	0
Cc1ccc(-n2c(C)cc(=O)cc2C)c(C)c1	4	0	3	5	2
O=C1N[C@@H](Cc2c[nH]c3ccccc23)COC(=O)[C@@H](Cc2ccc(F)cc2)CC/C=C/C[C@@H]1CC(=O)N(CCO)Cc1ccccc1	-1	1	24	13	34*
COc1ccc(CNC(=O)CN(Cc2ccco2)C(=O)CNS(=O)(=O)c2ccc(F)cc2)cc1	5	-4	-4	24	-1
SMILES	PAFAH2 inh	PAFAH1B3 FP inh	Apaf1 inhib	pPAFAH inh	PAFAH1B2 FP inh
CC(Oc1ccc2c(-c3ccccc3)cc(=O)oc2c1)C(=O)NC(Cc1c[nH]c2ccc(O)cc12)C(=O)O (configuration not stated)	-2	7	-3	15	71*
O=C(Nc1nnc(CCc2ccccc2)s1)c1cccc(F)c1	10	12	12	-3	25*
NNC(=O)c1oc2nc(-c3cccs3)cc(-c3ccco3)c2c1N	15	6	25	32*	11
CCOC(=O)/C=C/C(=O)OCC(=O)N1CCN(C(=O)c2ccco2)CC1	4	5	-8	5	-5
O=[N+]([O-])c1cc2no[n+]([O-])c2cc1N1CCCCC1	74*	86*	nt	nt	70*
Cc1cc(C)cc(C(=O)NC(CC(N)=O)c2ccc(NCC3CC3)c([N+](=O)[O-])c2)c1 (configuration not stated)	1	-4	1	4	1
COc1ccc2nc3oc(C(=O)N4CCC(C(N)=O)CC4)cc3cc2c1	5	18	0	31*	-1
CCCCn1c2nc3ccccc3nc2c2c(=N)oc(C)nc21	0	5	nt	nt	-2
COc1ccc(OCCC(=O)NCc2ccccc2)cc1	3	11	8	-4	6
S=C(NCCc1ccc(Cl)cc1)NC1CCCCC1	2	4	22	-9	34*
CCOC(=O)C1CCN(C(=O)Nc2ccc3nc(-c4ccco4)c(-c4ccco4)nc3c2)CC1	21	13	70*	60*	11
COc1ccc(N(C(=O)CNC(=O)c2ccco2)C(C(=O)NC2CCCCC2)c2ccco2)cc1 (configuration not stated)	9	11	0	8	26*
CNCc1ccccc1Sc1cc(O)ccc1O	1	5	22	25*	1
CC(NC(=O)CN(C)Cc1nc2ccccc2c(=O)[nH]1)c1ccccc1 (configuration not stated)	4	8	13	4	1
Cc1c(NC(=O)c2ccc([N+](=O)[O-])o2)cccc1-c1nc2ncccc2o1	1	7	8	-8	8
CC1COCC(C)N1C1=C(Cl)C(=O)c2ccccc2C1=O (configuration not stated)	43*	44*	nt	nt	35*
Cc1nc2c(C(=O)NCCc3ccccc3Cl)c[nH]n2c(=O)c1Cl	13	7	18	25*	11
COc1cc(NC(=O)c2cccs2)c(C(=O)OCC(=O)NCc2ccco2)cc1OC	11	-2	12	4	2
C/C(CC(=O)Nc1ccc(N(C)C)cc1)=N\NC(=O)c1ccc(F)cc1	-7	5	3	1	0
Cc1c(NC(=O)CCSc2ccc(Cl)cc2)c(=O)n(-c2ccccc2)n1C	4	2	-25	8	32*
S=c1[nH]nc(Cc2ccccc2)n1-c1ccc(Cl)cc1	-4	7	-5	5	29*
COc1ccc(S(=O)(=O)Nc2ccc3c(c2)C(=O)N([C@H](C)CO)C[C@@H](C)[C@@H](CN(C)S(=O)(=O)c2ccc(Cl)cc2)O3)cc1	4	2	17	7	17
